System: M14
Experiment: Growth inhibition of human M14 cells after 48 hrs by sulforhodamine B assay
Type: functional
Conditions: M14, 48 h
In short: (§1)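 NCI screen panel. Five 10-fold concentrations from 10^-4 to 10^-8 M. Exposure for the last 48 h of a 72 h incubation. Growth estimated by sulforhodamine B protein assay. GI50 is the concentration giving 50% growth inhibition. Where that level was not reached or was exceeded, the value is given as above or below the highest or lowest concentration tested.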

| SMILES | GI50 [µM] |
| --- | --- |
| CC(=O)C(=CN1CCN(C(=O)c2ccco2)C1=S)C(C)=O | 4 |

System: HOP-92
Experiment: Growth inhibition of human HOP92 cells after 48 hrs by sulforhodamine B assay
Type: functional
Conditions: HOP-92, 48 h
In short: as §1

| SMILES | GI50 [µM] |
| --- | --- |
| CC(=O)C(=CN1CCN(C(=O)c2ccco2)C1=S)C(C)=O | 11.7 |

System: Malme-3M
Experiment: Growth inhibition of human MALME-3M cells after 48 hrs by sulforhodamine B assay
Type: functional
Conditions: not given
In short: as §1

| SMILES | GI50 [µM] |
| --- | --- |
| CC(=O)C(=CN1CCN(C(=O)c2ccco2)C1=S)C(C)=O | 20.7 |

System: 786-0
Experiment: Growth inhibition of human 786-0 cells after 48 hrs by sulforhodamine B assay
Type: functional
Conditions: 786-0, 48 h
In short: as §1

| SMILES | GI50 [µM] |
| --- | --- |
| CC(=O)C(=CN1CCN(C(=O)c2ccco2)C1=S)C(C)=O | 5.3 |

System: IGROV-1
Experiment: Growth inhibition of human IGROV1 cells after 48 hrs by sulforhodamine B assay
Type: functional
Conditions: IGROV-1, 48 h
In short: as §1

| SMILES | GI50 [µM] |
| --- | --- |
| CC(=O)C(=CN1CCN(C(=O)c2ccco2)C1=S)C(C)=O | 3.6 |

System: SNB-75
Experiment: Growth inhibition of human SNB75 cells after 48 hrs by sulforhodamine B assay
Type: functional
Conditions: SNB-75, 48 h
In short: (§2)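 NCI in vitro panel screen. Compounds tested at five 10-fold dilutions, 10^-4 to 10^-8 M. Cells in 96-well plates were exposed for the last 48 h of a 72 h incubation. Viability/growth was read by sulforhodamine B protein assay. GI50 is the concentration giving 50% growth inhibition. Values beyond the tested range are reported as greater or less than the maximum or minimum concentration.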

| SMILES | GI50 [µM] |
| --- | --- |
| CC(=O)C(=CN1CCN(C(=O)c2ccco2)C1=S)C(C)=O | 9 |

System: SK-OV-3
Experiment: Growth inhibition of human SKOV3 cells after 48 hrs by sulforhodamine B assay
Type: functional
Conditions: SK-OV-3, 48 h
In short: as §1

| SMILES | GI50 [µM] |
| --- | --- |
| CC(=O)C(=CN1CCN(C(=O)c2ccco2)C1=S)C(C)=O | 20 |

System: MDA-MB-231
Experiment: Growth inhibition of human MDA-MB-231 cells after 48 hrs by sulforhodamine B assay
Type: functional
Conditions: MDA-MB-231, 48 h
In short: as §1

| SMILES | GI50 [µM] |
| --- | --- |
| CC(=O)C(=CN1CCN(C(=O)c2ccco2)C1=S)C(C)=O | 2.6 |

System: not listed separately
Experiment: Growth inhibition of human […] cells after 48 hrs by sulforhodamine B assay
Type: functional
Conditions: not given
In short: as §1

| SMILES | GI50 [µM] |
| --- | --- |
| CC(=O)C(=CN1CCN(C(=O)c2ccco2)C1=S)C(C)=O | 2.7 |

System: SR
Experiment: Growth inhibition of human SR cells after 48 hrs by sulforhodamine B assay
Type: functional
Conditions: not given
In short: as §2

| SMILES | GI50 [µM] |
| --- | --- |
| CC(=O)C(=CN1CCN(C(=O)c2ccco2)C1=S)C(C)=O | 2.3 |

System: SW-620
Experiment: Growth inhibition of human SW620 cells after 48 hrs by sulforhodamine B assay
Type: functional
Conditions: SW-620, 48 h
In short: as §2

| SMILES | GI50 [µM] |
| --- | --- |
| CC(=O)C(=CN1CCN(C(=O)c2ccco2)C1=S)C(C)=O | 14.6 |

System: ACHN
Experiment: Growth inhibition of human ACHN cells after 48 hrs by sulforhodamine B assay
Type: functional
Conditions: not given
In short: as §1

| SMILES | GI50 [µM] |
| --- | --- |
| CC(=O)C(=CN1CCN(C(=O)c2ccco2)C1=S)C(C)=O | 2.9 |

System: UACC-62
Experiment: Growth inhibition of human UACC62 cells after 48 hrs by sulforhodamine B assay
Type: functional
Conditions: UACC-62, 48 h
In short: as §2

| SMILES | GI50 [µM] |
| --- | --- |
| CC(=O)C(=CN1CCN(C(=O)c2ccco2)C1=S)C(C)=O | 5.5 |

System: KM12
Experiment: Growth inhibition of human KM12 cells after 48 hrs by sulforhodamine B assay
Type: functional
Conditions: KM12, 48 h
In short: as §1

| SMILES | GI50 [µM] |
| --- | --- |
| CC(=O)C(=CN1CCN(C(=O)c2ccco2)C1=S)C(C)=O | 2.8 |

System: UO-31
Experiment: Growth inhibition of human UO31 cells after 48 hrs by sulforhodamine B assay
Type: functional
Conditions: UO-31, 48 h
In short: as §2

| SMILES | GI50 [µM] |
| --- | --- |
| CC(=O)C(=CN1CCN(C(=O)c2ccco2)C1=S)C(C)=O | 2.9 |

System: HL-60(TB)
Experiment: Growth inhibition of human HL-60(TB) cells after 48 hrs by sulforhodamine B assay
Type: functional
Conditions: HL-60, 48 h
In short: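 NCI 60-cell-line screen protocol: cells exposed to compound at five 10-fold dilutions from 10^-4 to 10^-8 M for the last 48 h of a 72 h incubation. Sulforhodamine B protein assay estimated viability/growth. GI50 (50% growth inhibition) derived; where not reached or exceeded, reported as greater or less than the highest or lowest concentration tested.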

| SMILES | GI50 [µM] |
| --- | --- |
| CC(=O)C(=CN1CCN(C(=O)c2ccco2)C1=S)C(C)=O | 5.8 |

System: T47D
Experiment: Growth inhibition of human T47D cells after 48 hrs by sulforhodamine B assay
Type: functional
Conditions: not given
In short: as §2

| SMILES | GI50 [µM] |
| --- | --- |
| CC(=O)C(=CN1CCN(C(=O)c2ccco2)C1=S)C(C)=O | 3.7 |

System: OVCAR-8
Experiment: Growth inhibition of human OVCAR8 cells after 48 hrs by sulforhodamine B assay
Type: functional
Conditions: OVCAR-8, 48 h
In short: as §1

| SMILES | GI50 [µM] |
| --- | --- |
| CC(=O)C(=CN1CCN(C(=O)c2ccco2)C1=S)C(C)=O | 8.2 |

System: SK-MEL-28
Experiment: Growth inhibition of human SK-MEL-28 cells after 48 hrs by sulforhodamine B assay
Type: functional
Conditions: SK-MEL-28, 48 h
In short: as §1

| SMILES | GI50 [µM] |
| --- | --- |
| CC(=O)C(=CN1CCN(C(=O)c2ccco2)C1=S)C(C)=O | 3.9 |

System: NCI-H23
Experiment: Growth inhibition of human NCI-H23 cells after 48 hrs by sulforhodamine B assay
Type: functional
Conditions: NCI-H23, 48 h
In short: as §1

| SMILES | GI50 [µM] |
| --- | --- |
| CC(=O)C(=CN1CCN(C(=O)c2ccco2)C1=S)C(C)=O | 16.4 |

System: LOX IMVI
Experiment: Growth inhibition of human LOXIMVI cells after 48 hrs by sulforhodamine B assay
Type: functional
Conditions: not given
In short: as §1

| SMILES | GI50 [µM] |
| --- | --- |
| CC(=O)C(=CN1CCN(C(=O)c2ccco2)C1=S)C(C)=O | 2.1 |

System: MDA-MB-435
Experiment: Growth inhibition of human MDA-MB-435 cells after 48 hrs by sulforhodamine B assay
Type: functional
Conditions: MDA-MB-435, 48 h
In short: as §1

| SMILES | GI50 [µM] |
| --- | --- |
| CC(=O)C(=CN1CCN(C(=O)c2ccco2)C1=S)C(C)=O | 12.6 |

System: UACC-257
Experiment: Growth inhibition of human UACC257 cells after 48 hrs by sulforhodamine B assay
Type: functional
Conditions: UACC-257, 48 h
In short: as §2

| SMILES | GI50 [µM] |
| --- | --- |
| CC(=O)C(=CN1CCN(C(=O)c2ccco2)C1=S)C(C)=O | 2.5 |

System: HCT-15
Experiment: Growth inhibition of human HCT15 cells after 48 hrs by sulforhodamine B assay
Type: functional
Conditions: HCT-15, 48 h
In short: as §1

| SMILES | GI50 [µM] |
| --- | --- |
| CC(=O)C(=CN1CCN(C(=O)c2ccco2)C1=S)C(C)=O | 2.2 |

System: NCI/ADR-RES
Experiment: Growth inhibition of human NCI/ADR-RES cells after 48 hrs by sulforhodamine B assay
Type: functional
Conditions: not given
In short: as §1

| SMILES | GI50 [µM] |
| --- | --- |
| CC(=O)C(=CN1CCN(C(=O)c2ccco2)C1=S)C(C)=O | 23.2 |

— ChEMBL document CHEMBL1138555, “N-acylated and N,N'-diacylated imidazolidine-2-thione derivatives and N,N'-diacylated tetrahydropyrimidine-2(1H)-thione analogues: synthesis and antiproliferative activity” (Eur J Med Chem, 2009)
